Reference: article PMC5693369 (Nature chemical biology, 2017)

Experiments:
STAT1–STAT2 = test: TF-seq pathway reporter assay in BMDMs, STAT1–STAT2; format: cell-based, mouse; conditions: ~2 h after stimulation
[1] = test system: human, monocyte-derived DCs; test: IL-10 production in R848-stimulated human DCs; format: cell-based; conditions: human DCs from two independent donors, R848 stimulation
How it was run: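 CD14+ monocytes enriched from healthy-donor buffy coats and cultured to DCs. On day 7, cells scraped and plated at 30,000/well, treated with a concentration series of test compound or DMSO (0.5%), then stimulated 18 h with R848 (2 μg/mL). Medium stored at −80 °C before IL-10 detection. n = 3 biological replicates per donor; two independent experiments.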

[2] = molecular target: T1, recombinant cyclin C–CDK8 (Homo sapiens, UniProt P49336); test: CDK8–c-Jun in vitro kinase reaction; format: biochemical; conditions: in vitro kinase reaction with recombinant c-Jun
T1 sequence (P49336 whole entry): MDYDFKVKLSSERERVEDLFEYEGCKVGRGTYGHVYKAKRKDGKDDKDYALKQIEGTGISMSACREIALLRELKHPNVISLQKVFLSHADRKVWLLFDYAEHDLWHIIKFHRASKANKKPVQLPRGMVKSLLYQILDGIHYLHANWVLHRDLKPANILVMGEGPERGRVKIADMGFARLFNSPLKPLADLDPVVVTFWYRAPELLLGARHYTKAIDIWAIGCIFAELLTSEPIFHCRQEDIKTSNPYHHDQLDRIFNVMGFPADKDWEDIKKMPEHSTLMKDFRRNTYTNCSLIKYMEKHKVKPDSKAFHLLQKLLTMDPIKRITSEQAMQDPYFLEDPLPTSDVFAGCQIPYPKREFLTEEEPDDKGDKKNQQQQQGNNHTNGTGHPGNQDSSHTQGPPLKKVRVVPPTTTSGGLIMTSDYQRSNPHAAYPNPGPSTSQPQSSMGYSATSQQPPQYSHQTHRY
T1 sequence (P24863 whole entry partner): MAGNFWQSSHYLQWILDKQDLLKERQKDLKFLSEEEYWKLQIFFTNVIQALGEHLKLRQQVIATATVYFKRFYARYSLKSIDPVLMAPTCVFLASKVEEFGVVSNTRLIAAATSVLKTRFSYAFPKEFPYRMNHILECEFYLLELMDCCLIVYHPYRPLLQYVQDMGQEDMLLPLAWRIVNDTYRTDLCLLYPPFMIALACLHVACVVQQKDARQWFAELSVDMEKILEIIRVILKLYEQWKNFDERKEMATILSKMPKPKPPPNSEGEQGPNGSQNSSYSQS
How it was run: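 60 ng recombinant cyclin C–CDK8 and 60 ng recombinant human c-Jun pre-incubated 15 min with a dilution series of test compound. Reaction started with 20 μM ATP and run 30 min at 30 °C in 60 mM HEPES pH 7.5, 3 mM MgCl2, 3 mM MnCl2, 1.2 mM DTT, then EDTA-quenched. Read by SDS–PAGE and immunoblot for phospho-c-Jun Ser243; two independent experiments.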

c-Jun = c-Jun phosphorylation in R848-activated BMDCs; format: cell-based, mouse; conditions: dCA pretreatment (100 nM; 18 h)
How it was run: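 BMDCs pretreated with test compound, then activated with R848 for a time course. Lysates (10–20 μg protein) separated by SDS–PAGE, transferred to PVDF and immunoblotted for phospho-c-Jun Ser243 (1/1000) with chemiluminescent detection. Two independent experiments.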

NF-κB = test: TF-seq pathway reporter assay in BMDMs, NF-κB; format: cell-based, mouse; conditions: all stimuli tested
How it was run: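 Bone-marrow macrophages grown in DMEM with 30% FBS and 10% L929-conditioned medium, transduced on day 4 with a pooled lentiviral sequencing-based reporter library, then frozen and thawed. Cells plated at 100,000/well and pretreated 24 h at 37 °C with test compound (0.1 or 5 μM) or DMSO (0.5%). Stimulated up to 3 h with a ten-ligand panel or Sendai virus (MOI 10). Reporter transcripts counted as unique tagged molecules by sequencing.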

[3] = test system: bone-marrow-derived dendritic cells (BMDCs); test: Cytokine production in R848-stimulated BMDCs; format: cell-based, mouse; conditions: for IL-10 upregulation in Ccnc Δ/Δ BMDCs: BMDCs lacking cyclin C; for IL-10 upregulation in Ccnc Δ/Δ BMDCs / IL-10 upregulation in Ccnc f/f BMDCs: R848; for IL-10 production: BMDCs, R848 stimulation; for IL-10 upregulation in Ccnc f/f BMDCs: control BMDCs
How it was run: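 BMDCs from C57BL/6 bone marrow, pretreated 24 h with test compound or DMSO (0.5%), then given R848 (2 μg/mL) or zymosan A (4 μg/mL) for 18 h; some sets co-treated with T-5224 (100 μM). Cyclin C-deleted cells came from Ccnc f/f × Mx1-Cre mice given poly(I:C) 2.5 μg g−1 i.p. every other day for 3 d, with bone marrow taken 10 d later and deletion confirmed by PCR. Clarified medium assayed by cytometric bead array. n = 3–4 biological replicates; EC50 by 4-parameter regression.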

STAT1 = STAT1 phosphorylation in IFNγ-stimulated BMDCs; format: cell-based, mouse; conditions: BMDCs pre-incubated with compound
How it was run: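 BMDCs pre-incubated with test compound, then stimulated with recombinant murine IFNγ. Cells lysed in Tris pH 7.4 buffer with phosphatase and protease inhibitors, 1% Triton X-100 and 0.2% SDS; lysate clarified at 14,000 × g. 10–20 μg protein run on SDS–PAGE and blotted to PVDF. Probed for total STAT1 and p-STAT1 Tyr701 (1/1,000), β-actin; chemiluminescent detection.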

PI3KCG = PI3KCG (Homo sapiens, UniProt P48736); test: Kinase profiling, PI3KCG; format: binding; conditions: both kinase profiling formats
Chain of PI3KCG (P48736 whole entry): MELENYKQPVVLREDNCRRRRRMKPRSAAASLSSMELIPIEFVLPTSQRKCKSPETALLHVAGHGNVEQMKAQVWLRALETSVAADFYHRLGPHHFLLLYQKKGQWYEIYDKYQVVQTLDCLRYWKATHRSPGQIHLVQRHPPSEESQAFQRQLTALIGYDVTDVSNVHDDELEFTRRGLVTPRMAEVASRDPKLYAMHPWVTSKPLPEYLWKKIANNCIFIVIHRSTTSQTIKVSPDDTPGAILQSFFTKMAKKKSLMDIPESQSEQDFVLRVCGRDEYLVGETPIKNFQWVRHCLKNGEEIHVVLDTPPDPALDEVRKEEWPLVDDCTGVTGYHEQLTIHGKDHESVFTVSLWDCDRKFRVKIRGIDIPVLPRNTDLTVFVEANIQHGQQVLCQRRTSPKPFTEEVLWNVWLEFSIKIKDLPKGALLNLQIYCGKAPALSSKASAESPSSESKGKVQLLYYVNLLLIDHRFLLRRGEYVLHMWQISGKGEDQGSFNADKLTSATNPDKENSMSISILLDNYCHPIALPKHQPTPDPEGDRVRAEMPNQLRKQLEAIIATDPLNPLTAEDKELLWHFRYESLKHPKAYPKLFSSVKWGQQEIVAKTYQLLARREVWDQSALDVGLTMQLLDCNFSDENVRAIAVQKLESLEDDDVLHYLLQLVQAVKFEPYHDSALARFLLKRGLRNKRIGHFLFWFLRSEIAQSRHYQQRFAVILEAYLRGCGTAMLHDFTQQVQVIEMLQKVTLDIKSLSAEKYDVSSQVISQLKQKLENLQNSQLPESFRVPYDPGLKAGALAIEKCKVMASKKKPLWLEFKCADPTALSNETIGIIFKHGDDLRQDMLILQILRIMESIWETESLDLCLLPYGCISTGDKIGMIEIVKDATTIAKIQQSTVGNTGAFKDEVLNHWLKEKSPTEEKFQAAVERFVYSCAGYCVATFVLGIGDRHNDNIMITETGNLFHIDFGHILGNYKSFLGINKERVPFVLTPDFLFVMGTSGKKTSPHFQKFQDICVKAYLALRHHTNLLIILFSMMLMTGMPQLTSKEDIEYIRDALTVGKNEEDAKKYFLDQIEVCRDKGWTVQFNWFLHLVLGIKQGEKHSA
How it was run: (§1)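 Test compound screened at 1 μM against 414 kinases (LanthaScreen Eu binding, Adapta or Z-LYTE), scored as percent probe displacement or residual activity versus DMSO (0.5%). Also screened at 10 μM against 395 kinases by KINOMEscan active-site competitive binding, scored as percent displacement of a catalytic-site probe versus DMSO (0.5%).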

PI3KC2A = PI3KC2A (Homo sapiens, UniProt O00443); test: Kinase profiling, PI3KC2A; format: binding; conditions: both kinase profiling formats
Chain of PI3KC2A (O00443 whole entry): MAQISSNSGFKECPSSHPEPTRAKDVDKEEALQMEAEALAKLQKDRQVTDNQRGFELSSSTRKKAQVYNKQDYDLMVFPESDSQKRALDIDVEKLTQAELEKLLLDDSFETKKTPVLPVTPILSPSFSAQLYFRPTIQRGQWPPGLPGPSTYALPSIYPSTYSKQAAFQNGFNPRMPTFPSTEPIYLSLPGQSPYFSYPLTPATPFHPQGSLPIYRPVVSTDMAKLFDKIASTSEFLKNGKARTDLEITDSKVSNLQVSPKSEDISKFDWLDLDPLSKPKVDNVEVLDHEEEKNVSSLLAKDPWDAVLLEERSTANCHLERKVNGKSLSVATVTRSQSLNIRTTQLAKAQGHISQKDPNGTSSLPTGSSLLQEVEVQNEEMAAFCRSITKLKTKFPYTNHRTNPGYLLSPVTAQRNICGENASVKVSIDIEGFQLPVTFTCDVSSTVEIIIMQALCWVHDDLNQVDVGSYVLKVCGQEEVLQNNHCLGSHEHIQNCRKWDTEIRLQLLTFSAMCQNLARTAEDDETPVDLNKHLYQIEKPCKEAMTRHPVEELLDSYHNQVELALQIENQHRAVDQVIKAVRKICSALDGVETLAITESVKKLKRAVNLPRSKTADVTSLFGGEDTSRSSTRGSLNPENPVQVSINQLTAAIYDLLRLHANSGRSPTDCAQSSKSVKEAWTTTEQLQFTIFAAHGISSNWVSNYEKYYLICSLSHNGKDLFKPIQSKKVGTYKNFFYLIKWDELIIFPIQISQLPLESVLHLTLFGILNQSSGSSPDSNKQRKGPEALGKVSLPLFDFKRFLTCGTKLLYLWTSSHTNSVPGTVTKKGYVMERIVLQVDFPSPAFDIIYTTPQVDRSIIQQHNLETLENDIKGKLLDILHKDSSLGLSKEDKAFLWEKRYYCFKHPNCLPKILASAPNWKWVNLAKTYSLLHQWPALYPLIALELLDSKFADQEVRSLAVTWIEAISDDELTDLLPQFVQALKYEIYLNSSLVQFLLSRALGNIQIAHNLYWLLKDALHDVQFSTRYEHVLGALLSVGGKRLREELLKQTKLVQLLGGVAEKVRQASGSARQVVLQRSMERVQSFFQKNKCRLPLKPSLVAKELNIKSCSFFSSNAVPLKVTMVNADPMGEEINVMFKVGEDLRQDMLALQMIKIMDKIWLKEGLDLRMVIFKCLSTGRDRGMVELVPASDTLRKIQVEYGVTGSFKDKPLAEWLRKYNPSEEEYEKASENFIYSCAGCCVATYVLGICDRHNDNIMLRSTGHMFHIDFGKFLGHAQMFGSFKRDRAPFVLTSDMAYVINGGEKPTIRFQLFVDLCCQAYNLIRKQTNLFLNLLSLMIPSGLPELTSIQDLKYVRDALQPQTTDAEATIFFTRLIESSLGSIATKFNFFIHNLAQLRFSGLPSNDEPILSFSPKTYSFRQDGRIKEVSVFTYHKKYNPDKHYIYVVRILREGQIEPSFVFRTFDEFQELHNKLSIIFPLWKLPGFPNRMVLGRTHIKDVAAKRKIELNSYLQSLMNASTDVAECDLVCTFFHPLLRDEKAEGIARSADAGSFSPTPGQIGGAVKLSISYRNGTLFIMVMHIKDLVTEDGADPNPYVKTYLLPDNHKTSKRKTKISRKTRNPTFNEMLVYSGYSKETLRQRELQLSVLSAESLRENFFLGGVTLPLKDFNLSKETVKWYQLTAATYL
How it was run: as §1

[4] = molecular target: recombinant cyclin C–CDK19 (Homo sapiens, UniProt Q9BWU1); test: CDK19 radiometric filter-binding kinase activity assay; format: biochemical; conditions: read-out: inhibition of kinase activity of cyclin C–CDK19, IC50
Chain of recombinant cyclin C–CDK19 (Q9BWU1 whole entry): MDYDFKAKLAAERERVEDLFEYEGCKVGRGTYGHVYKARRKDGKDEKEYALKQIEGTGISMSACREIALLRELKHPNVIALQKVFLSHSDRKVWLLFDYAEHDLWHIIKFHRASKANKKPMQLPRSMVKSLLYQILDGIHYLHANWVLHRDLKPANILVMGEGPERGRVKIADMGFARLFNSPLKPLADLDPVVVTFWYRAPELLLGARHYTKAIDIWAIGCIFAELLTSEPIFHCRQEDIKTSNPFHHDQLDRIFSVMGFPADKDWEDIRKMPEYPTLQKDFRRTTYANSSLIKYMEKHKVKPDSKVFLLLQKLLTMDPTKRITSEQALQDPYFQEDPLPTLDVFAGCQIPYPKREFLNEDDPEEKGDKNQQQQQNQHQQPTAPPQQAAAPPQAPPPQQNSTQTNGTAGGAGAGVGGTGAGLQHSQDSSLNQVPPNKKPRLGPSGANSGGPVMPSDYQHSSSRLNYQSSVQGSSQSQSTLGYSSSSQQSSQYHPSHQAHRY
Chain of recombinant cyclin C–CDK19 (P24863 whole entry partner): as the sequence (P24863 whole entry partner) above
How it was run: (§2)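 Purified recombinant cyclin C–CDK8 or cyclin C–CDK19 incubated with a dilution series of test compound. Activity measured by radiometric filter binding as [γ-32P] transfer from ATP to recombinant RBER-IRStide substrate, relative to DMSO (1%) control. IC50 estimated by 4-parameter nonlinear regression.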

[5] = test system: bone-marrow-derived dendritic cells (BMDCs); test: IL-10 release, cytokines and viability in zymosan A-stimulated BMDCs; format: cell-based, mouse
[6] = molecular target: T1, recombinant cyclin C–CDK8; test: CDK8 radiometric filter-binding kinase activity assay; format: biochemical; conditions: read-out: inhibition of kinase activity of cyclin C–CDK8, IC50
How it was run: as §2

[7] = molecular target: human cyclin C–CDK8 complex (Homo sapiens, UniProt P49336); test: Cyclin C-CDK8 LanthaScreen binding assay; conditions: read-out: binding to cyclin C–CDK8, half-maximal inhibitory concentration (IC50)
Chain of human cyclin C–CDK8 complex (P49336 whole entry, the tested form may be a part): as the sequence (P49336 whole entry) above
Chain of human cyclin C–CDK8 complex (P24863 whole entry partner, the tested form may be a part): as the sequence (P24863 whole entry partner) above
How it was run: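 Human cyclin C–CDK8 complex in a LanthaScreen binding format. Binding expressed as percent displacement of a dye-labelled probe from the CDK8 kinase domain.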

[8] = test system: mouse bone-marrow-derived macrophages (BMDMs); test: IL-10 production in activated BMDMs; format: cell-based; conditions: BMDMs activated with zymosan A or R848
How it was run: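 Bone-marrow macrophages from C57BL/6 mice, treated 24 h with test compound or DMSO (0.5%), then stimulated 18 h with R848 (2 μg/mL) or zymosan A (4 μg/mL). IL-10 measured in culture medium.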

Il10 mRNA = Il10 mRNA levels after R848 stimulation; format: cell-based, mouse; conditions: pretreatment, then R848 / microbial stimulation

SMILES	STAT1–STAT2 reporter activity (STAT1–STAT2)	IL-10 production [1]	NF-κB reporter activation (NF-κB)	IL-10 upregulation in Ccnc Δ/Δ BMDCs [3]	IL-10 production [3]	IL-10 upregulation in Ccnc f/f BMDCs [3]	Il10 mRNA levels (Il10 mRNA)	further results
CN(C)[C@H]1C[C@@]23CC[C@@]4(O2)C(=CC[C@]2(C)C(c5ccc6ccncc6c5)=CC[C@H]24)C=C3[C@@H](O)[C@@H]1O [dCA, Δ^16-cortistatin A]	suppressed induction of STAT1–STAT2 activity	recapitulated the IL-10 potentiating activity of BRD6989	suppressed NF-κB activation	failed to upregulate IL-10	recapitulated the IL-10 potentiating activity of BRD6989	remained intact		c-Jun Ser243 phosphorylation by recombinant cyclin C–CDK8 [2]: concentration-dependent suppression; activating phosphorylation of c-Jun on Ser63 (c-Jun): only moderately delayed; phosphorylation of c-Jun Ser243 (c-Jun): dramatically reduced phosphorylation
CC1CCc2nc(N)c(C#N)c(-c3cccnc3)c2C1 (stereo not drawn) [BRD6989]	suppressed induction of STAT1–STAT2 activity	upregulated IL-10	suppressed NF-κB activation	failed to upregulate IL-10	greater fold-increase in IL-10 production	remained intact	sustained increase beginning at 4 h and extending to 24 h	IFNγ-induced phosphorylation of STAT1 at Ser727 (STAT1): inhibited; JAK-mediated phosphorylation of STAT1 Tyr701 (STAT1): did not affect; kinase profiling hit, PI3KCG (PI3KCG): secondary targets; kinase profiling hit, PI3KC2A (PI3KC2A): secondary targets; IC50 [4]: > 30 µM; cell viability ([5]; 48 h pretreatment, zymosan A 18 h): modestly reducing cell viability; production of IL-1β ([5]; zymosan A): largely unchanged; production of IL-12p40 ([5]; zymosan A): largely unchanged; production of TNFα ([5]; zymosan A): largely unchanged; zymosan A–induced release of IL-6 ([5]; zymosan A): suppressed; IC50 [6]: ~0.5 µM; IC50 [7]: ~0.2 µM; IL-10 production [8]: increased IL-10 production
Cn1ncc2cc(-c3cnc(N)c(Cl)c3N3CCC4(CCNC4=O)CC3)ccc21 [CCT251921]		recapitulated the IL-10 potentiating activity of BRD6989			recapitulated the IL-10 potentiating activity of BRD6989			
COc1ccc(N(C(=O)Nc2c(C)cccc2C)c2cc(Nc3ccc(N4CCN(C)CC4)cc3)ncn2)c(OC)c1 [HG-9-91-01, reference compound]							elevated Il10 mRNA during the first 2 h	
CN(C)C/C=C/C(=O)Nc1ccc(C(=O)Nc2cccc(Nc3ncc(Cl)c(-c4c[nH]c5ccccc45)n3)c2)cc1 [THZ-1]					not enhanced			
